Assay results reported in ChEMBL document CHEMBL3045650, “Design, synthesis, and 3D-QSAR analysis of novel 1,3,4-oxadiazol-2(3H)-ones as protoporphyrinogen oxidase inhibitors” (J Agric Food Chem, 2010).

Experiments:
Digitaria sanguinalis = assay: Post-emergence herbicidal activity against Digitaria sanguinalis (hairy crabgrass) assessed as growth inhibition at emulsified concentrate of 150 g/ai ha after 15 days by greenhouse test; assay type: functional
Method in brief: (§1)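 About 20 seeds sown 1–3 cm deep, grown at 15–30 °C and 50% RH. Monocot seedlings sprayed postemergence at the one-leaf stage with a 100 g/L emulsifiable concentrate (DMF/Tween-80) diluted in water, 150 g ai/ha. Untreated and solvent controls included. Visual rating at 15 days, three replicates.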

Echinochloa crus-galli = assay: Post-emergence herbicidal activity against Echinochloa crus-galli (barnyard grass) assessed as growth inhibition at emulsified concentrate of 150 g/ai ha after 15 days by greenhouse test; assay type: functional; method in brief: as §1
Eclipta prostrata [1] = assay: Post-emergence herbicidal activity against Eclipta prostrata assessed as growth inhibition at emulsified concentrate of 75 g/ai ha after 15 days by greenhouse test; assay type: functional
Method in brief: (§2)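 Compounds were made up as 100 g/L emulsifiable concentrates in DMF with Tween-80, then diluted in water. About 20 seeds were sown 1-3 cm deep in pots and grown in a greenhouse at 15-30 °C and 50% relative humidity. Sprays were applied postemergence at the two-leaf stage. Untreated and DMF + Tween-80 solvent controls were included. Injury was scored visually 15 days after treatment, with three replicates per treatment.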

Eclipta prostrata [2] = assay: Post-emergence herbicidal activity against Eclipta prostrata assessed as growth inhibition at emulsified concentrate of 37.5 g/ai ha after 15 days by greenhouse test; assay type: functional; method in brief: as §2
Rumex acetosa [3] = assay: Post-emergence herbicidal activity against Rumex acetosa assessed as growth inhibition at emulsified concentrate of 150 g/ai ha after 15 days by greenhouse test; assay type: functional
Rumex acetosa [4] = assay: Post-emergence herbicidal activity against Rumex acetosa assessed as growth inhibition at emulsified concentrate of 75 g/ai ha after 15 days by greenhouse test; assay type: functional
Rumex acetosa [5] = assay: Post-emergence herbicidal activity against Rumex acetosa assessed as growth inhibition at emulsified concentrate of 37.5 g/ai ha after 15 days by greenhouse test; assay type: functional
Amaranthus retroflexus [6] = assay: Post-emergence herbicidal activity against Amaranthus retroflexus assessed as growth inhibition at emulsified concentrate of 75 g/ai ha after 15 days by greenhouse test; assay type: functional; method in brief: as §2
Amaranthus retroflexus [7] = assay: Post-emergence herbicidal activity against Amaranthus retroflexus assessed as growth inhibition at emulsified concentrate of 37.5 g/ai ha after 15 days by greenhouse test; assay type: functional; method in brief: as §2
Cyperus iria [8] = assay: Post-emergence herbicidal activity against Cyperus iria assessed as growth inhibition at emulsified concentrate of 150 g/ai ha after 15 days by greenhouse test; assay type: functional
Cyperus iria [9] = assay: Post-emergence herbicidal activity against Cyperus iria assessed as growth inhibition at emulsified concentrate of 75 g/ai ha after 15 days by greenhouse test; assay type: functional
Cyperus iria [10] = assay: Post-emergence herbicidal activity against Cyperus iria assessed as growth inhibition at emulsified concentrate of 37.5 g/ai ha after 15 days by greenhouse test; assay type: functional
Abutilon theophrasti [11] = assay: Post-emergence herbicidal activity against Abutilon theophrasti (velvetleaf) assessed as growth inhibition at emulsified concentrate of 150 g/ai ha after 15 days by greenhouse test; assay type: functional
Abutilon theophrasti [12] = assay: Post-emergence herbicidal activity against Abutilon theophrasti (velvetleaf) assessed as growth inhibition at emulsified concentrate of 37.5 g/ai ha after 15 days by greenhouse test; assay type: functional
Abutilon theophrasti [13] = assay: Post-emergence herbicidal activity against Abutilon theophrasti (velvetleaf) assessed as growth inhibition at emulsified concentrate of 75 g/ai ha after 15 days by greenhouse test; assay type: functional
Polygonum humifusum [14] = assay: Post-emergence herbicidal activity against Polygonum humifusum assessed as growth inhibition at emulsified concentrate of 150 g/ai ha after 15 days by greenhouse test; assay type: functional
Polygonum humifusum [15] = assay: Post-emergence herbicidal activity against Polygonum humifusum assessed as growth inhibition at emulsified concentrate of 75 g/ai ha after 15 days by greenhouse test; assay type: functional
Polygonum humifusum [16] = assay: Post-emergence herbicidal activity against Polygonum humifusum assessed as growth inhibition at emulsified concentrate of 37.5 g/ai ha after 15 days by greenhouse test; assay type: functional
Brassica juncea [17] = assay: Post-emergence herbicidal activity against Brassica juncea assessed as growth inhibition at emulsified concentrate of 75 g/ai ha after 15 days by greenhouse test; assay type: functional; method in brief: as §2
Brassica juncea [18] = assay: Post-emergence herbicidal activity against Brassica juncea assessed as growth inhibition at emulsified concentrate of 37.5 g/ai ha after 15 days by greenhouse test; assay type: functional; method in brief: as §2
Eclipta prostrata [19] = assay: Post-emergence herbicidal activity against Eclipta prostrata assessed as growth inhibition at emulsified concentrate of 150 g/ai ha after 15 days by greenhouse test; assay type: functional
Method in brief: (§3)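 About 20 seeds sown 1–3 cm deep, grown at 15–30 °C and 50% RH. Dicot seedlings sprayed postemergence at the two-leaf stage with a 100 g/L emulsifiable concentrate (DMF/Tween-80) diluted in water, 150 g ai/ha. Untreated and solvent controls included. Visual rating at 15 days, three replicates.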

Amaranthus retroflexus [20] = assay: Post-emergence herbicidal activity against Amaranthus retroflexus assessed as growth inhibition at emulsified concentrate of 150 g/ai ha after 15 days by greenhouse test; assay type: functional; method in brief: as §3
Brassica juncea [21] = assay: Post-emergence herbicidal activity against Brassica juncea assessed as growth inhibition at emulsified concentrate of 150 g/ai ha after 15 days by greenhouse test; assay type: functional; method in brief: as §3
Poa annua = assay: Post-emergence herbicidal activity against Poa annua assessed as growth inhibition at emulsified concentrate of 150 g/ai ha after 15 days by greenhouse test; assay type: functional; method in brief: as §1
[22] = biological target: T1, Protoporphyrinogen oxidase (Homo sapiens, UniProt P50336); assay: Inhibition of Homo sapiens (human) recombinant protoporphyrinogen oxidase expressed in Escherichia coli JM109 assessed as oxidation of protoporphyrinogen IX substrate by fluorescence assay
T1 sequence (P50336 whole entry): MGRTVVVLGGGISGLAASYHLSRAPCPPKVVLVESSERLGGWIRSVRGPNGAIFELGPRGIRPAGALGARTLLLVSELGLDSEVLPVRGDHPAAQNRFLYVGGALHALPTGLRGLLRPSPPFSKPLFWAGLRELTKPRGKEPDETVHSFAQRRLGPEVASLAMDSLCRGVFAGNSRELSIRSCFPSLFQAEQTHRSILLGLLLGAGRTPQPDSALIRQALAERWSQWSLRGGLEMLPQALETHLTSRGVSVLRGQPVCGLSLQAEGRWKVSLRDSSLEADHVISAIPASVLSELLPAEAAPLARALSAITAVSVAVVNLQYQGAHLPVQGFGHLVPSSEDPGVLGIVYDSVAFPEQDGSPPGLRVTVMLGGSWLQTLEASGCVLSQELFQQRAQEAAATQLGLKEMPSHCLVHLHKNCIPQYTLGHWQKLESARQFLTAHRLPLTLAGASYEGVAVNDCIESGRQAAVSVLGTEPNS

SMILES | inhibition (INH) (Digitaria sanguinalis) | inhibition (INH) (Echinochloa crus-galli) | inhibition (INH) (Eclipta prostrata [1]) | inhibition (INH) (Eclipta prostrata [2]) | inhibition (INH) (Rumex acetosa [3]) | inhibition (INH) (Rumex acetosa [4]) | inhibition (INH) (Rumex acetosa [5]) | inhibition (INH) (Amaranthus retroflexus [6]) | inhibition (INH) (Amaranthus retroflexus [7]) | inhibition (INH) (Cyperus iria [8]) | inhibition (INH) (Cyperus iria [9]) | inhibition (INH) (Cyperus iria [10]) | inhibition (INH) (Abutilon theophrasti [11]) | inhibition (INH) (Abutilon theophrasti [12]) | inhibition (INH) (Abutilon theophrasti [13]) | inhibition (INH) (Polygonum humifusum [14]) | inhibition (INH) (Polygonum humifusum [15]) | inhibition (INH) (Polygonum humifusum [16]) | inhibition (INH) (Brassica juncea [17]) | inhibition (INH) (Brassica juncea [18]) | further results
CCOC(=O)C(C)Sc1nc2cc(-n3nc(C(C)(C)C)oc3=O)c(Cl)cc2s1 (stereo not given) | 0% | 0% | 40% | 0% | 60% | 30% | 0% | 100% | 60% | 70% | 60% | 60% | 0% | 0% | 0% | 70% | 60% | 40% | 0% | 0% | inhibition (INH) (Eclipta prostrata [19]): 70%; inhibition (INH) (Amaranthus retroflexus [20]): 100%; inhibition (INH) (Brassica juncea [21]): 50%; inhibition (INH) (Poa annua): 0%; Ki [22]: 1690 nM
CCOC(=O)CCSc1nc2cc(-n3nc(C(C)(C)C)oc3=O)c(Cl)cc2s1 | 0% | 0% | 60% | 50% | 70% | 70% | 60% | 60% | 50% | 60% | 50% | 40% | 0% | 0% | 0% | 70% | 70% | 70% | 60% | 60% | inhibition (INH) (Eclipta prostrata [19]): 60%; inhibition (INH) (Amaranthus retroflexus [20]): 80%; inhibition (INH) (Brassica juncea [21]): 70%; inhibition (INH) (Poa annua): 0%; Ki [22]: 250 nM
COC(=O)CSc1nc2cc(-n3nc(C(C)(C)C)oc3=O)c(Br)cc2s1 | 0% | 0% | 0% | 0% | 60% | 50% | 40% | 60% | 50% | 50% | 40% | 40% | 0% | 0% | 0% | 70% | 70% | 60% | 0% | 0% | inhibition (INH) (Eclipta prostrata [19]): 0%; inhibition (INH) (Amaranthus retroflexus [20]): 80%; inhibition (INH) (Brassica juncea [21]): 0%; inhibition (INH) (Poa annua): 0%; Ki [22]: 7460 nM
